Measurements published in ChEMBL document CHEMBL3856250, “Discovery of 6-Fluoro-5-(R)-(3-(S)-(8-fluoro-1-methyl-2,4-dioxo-1,2-dihydroquinazolin-3(4H)-yl)-2-methylphenyl)-2-(S)-(2-hydroxypropan-2-yl)-2,3,4,9-tetrahydro-1H-carbazole-8-carboxamide (BMS-986142): A Reversible Inhibitor of Bruton's Tyrosine Kinase (BTK) Conformationally Constrained by Two …” (J Med Chem, 2016).
In brackets after ≈: the same amount, converted by molar mass.

What was measured:
[1] = MRT in rat at 2 mg/kg, iv; assay type: ADME, organism-based; conditions: in vivo
[2] = target: Cytochrome P450 3A4 (Homo sapiens, UniProt P08684); experiment: Inhibition of CYP3A4 (unknown origin); assay type: ADME
Cytochrome P450 3A4, sequence (P08684 whole entry): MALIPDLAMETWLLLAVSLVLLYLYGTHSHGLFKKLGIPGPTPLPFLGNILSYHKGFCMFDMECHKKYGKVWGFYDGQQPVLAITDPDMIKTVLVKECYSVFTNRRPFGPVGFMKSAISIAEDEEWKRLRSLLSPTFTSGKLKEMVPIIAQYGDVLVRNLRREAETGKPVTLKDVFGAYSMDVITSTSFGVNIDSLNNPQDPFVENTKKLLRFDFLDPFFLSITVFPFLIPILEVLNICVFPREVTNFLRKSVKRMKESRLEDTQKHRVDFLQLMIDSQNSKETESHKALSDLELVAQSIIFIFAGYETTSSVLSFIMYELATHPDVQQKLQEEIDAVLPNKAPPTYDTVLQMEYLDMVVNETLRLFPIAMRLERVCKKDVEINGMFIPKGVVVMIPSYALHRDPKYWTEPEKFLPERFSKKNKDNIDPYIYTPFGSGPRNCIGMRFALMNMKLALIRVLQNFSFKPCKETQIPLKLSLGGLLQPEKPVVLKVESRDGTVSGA

[3] = Protein binding in monkey plasma; assay type: ADME, cell-free, Macaca mulatta; conditions: rhesus monkey, read-out: PPB (converted)
[4] = target: T1, Tyrosine-protein kinase ITK/TSK (Homo sapiens, UniProt Q08881); experiment: Inhibition of ITK in human peripheral T cells assessed as suppression of TCR/anti-CD3-stimulated protein catalyzed PLCgamma1 phosphorylation; assay type: cell-based, T-cell
T1 sequence (Q08881 whole entry): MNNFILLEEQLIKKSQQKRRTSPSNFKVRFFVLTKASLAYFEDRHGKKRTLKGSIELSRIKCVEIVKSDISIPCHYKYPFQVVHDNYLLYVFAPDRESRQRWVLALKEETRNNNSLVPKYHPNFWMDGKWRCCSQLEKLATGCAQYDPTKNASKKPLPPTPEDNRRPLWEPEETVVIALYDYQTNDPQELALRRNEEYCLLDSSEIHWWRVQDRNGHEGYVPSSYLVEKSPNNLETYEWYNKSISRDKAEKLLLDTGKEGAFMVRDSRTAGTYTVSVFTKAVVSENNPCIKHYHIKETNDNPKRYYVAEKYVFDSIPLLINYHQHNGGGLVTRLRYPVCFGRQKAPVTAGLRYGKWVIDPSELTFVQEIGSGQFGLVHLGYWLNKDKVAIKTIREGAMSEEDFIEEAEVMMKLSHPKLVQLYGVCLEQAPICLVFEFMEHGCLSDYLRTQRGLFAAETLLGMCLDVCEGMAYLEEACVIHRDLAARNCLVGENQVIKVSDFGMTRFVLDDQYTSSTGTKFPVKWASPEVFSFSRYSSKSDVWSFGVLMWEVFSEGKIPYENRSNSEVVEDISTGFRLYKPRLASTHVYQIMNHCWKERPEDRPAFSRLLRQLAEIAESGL

[5] = target: Tyrosine-protein kinase BTK (Mus musculus, UniProt P35991); experiment: Inhibition of BTK in mouse whole blood assessed as suppression of BCR/anti-IgM/IgG-stimulated CD69 surface expression after 18 hrs with agitation by FITC-staining based FACS analysis; assay type: tissue-based
Tyrosine-protein kinase BTK (Mus musculus, UniProt P35991), sequence (P35991 whole entry): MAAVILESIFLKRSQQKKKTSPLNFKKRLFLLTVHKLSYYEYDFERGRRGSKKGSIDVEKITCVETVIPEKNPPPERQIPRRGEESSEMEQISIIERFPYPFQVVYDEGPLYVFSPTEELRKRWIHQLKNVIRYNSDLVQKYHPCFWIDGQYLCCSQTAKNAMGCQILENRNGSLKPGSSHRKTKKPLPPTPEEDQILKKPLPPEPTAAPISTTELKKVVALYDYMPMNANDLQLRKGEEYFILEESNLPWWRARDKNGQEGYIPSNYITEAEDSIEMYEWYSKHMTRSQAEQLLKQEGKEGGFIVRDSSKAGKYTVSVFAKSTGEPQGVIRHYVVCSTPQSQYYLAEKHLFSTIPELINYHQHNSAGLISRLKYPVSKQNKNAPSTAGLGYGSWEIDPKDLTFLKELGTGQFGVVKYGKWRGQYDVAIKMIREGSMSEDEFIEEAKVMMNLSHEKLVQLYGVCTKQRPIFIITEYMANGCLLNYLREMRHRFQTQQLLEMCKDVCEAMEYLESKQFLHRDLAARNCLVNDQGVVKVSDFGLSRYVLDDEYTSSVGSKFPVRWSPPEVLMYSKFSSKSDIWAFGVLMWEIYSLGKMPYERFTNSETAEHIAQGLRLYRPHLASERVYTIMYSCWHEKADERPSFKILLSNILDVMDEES
In short: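 Mouse whole blood was incubated with compound and stimulated with F(ab′)2 goat anti-mouse IgG+IgM (100 μg/mL) in the same way as the human assay (18 h, 37 °C, agitation). B cells were gated by APC anti-CD19, and CD69 was quantified as FITC MFI by FACS.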

[6] = target: Cytochrome P450 2D6 (Homo sapiens, UniProt P10635); experiment: Inhibition of CYP2D6 (unknown origin); assay type: ADME
Cytochrome P450 2D6, sequence (P10635 whole entry): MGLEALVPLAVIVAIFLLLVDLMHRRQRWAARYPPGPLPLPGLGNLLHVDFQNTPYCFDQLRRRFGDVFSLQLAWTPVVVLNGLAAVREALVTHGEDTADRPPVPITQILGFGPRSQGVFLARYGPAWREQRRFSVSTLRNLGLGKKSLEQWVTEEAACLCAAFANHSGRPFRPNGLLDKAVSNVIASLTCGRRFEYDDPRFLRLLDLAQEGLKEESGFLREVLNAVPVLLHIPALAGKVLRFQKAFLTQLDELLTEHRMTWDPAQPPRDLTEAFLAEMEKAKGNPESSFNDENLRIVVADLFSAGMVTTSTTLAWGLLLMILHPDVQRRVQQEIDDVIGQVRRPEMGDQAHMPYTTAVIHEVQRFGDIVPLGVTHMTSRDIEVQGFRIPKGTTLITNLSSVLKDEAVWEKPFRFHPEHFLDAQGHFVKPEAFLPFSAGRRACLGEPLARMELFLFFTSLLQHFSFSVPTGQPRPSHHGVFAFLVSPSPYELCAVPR

[7] = Clearance in dog at 1 mg/kg, iv; assay type: ADME, organism-based, Canis lupus familiaris; conditions: in vivo
[8] = Mutagenicity in Salmonella typhimurium by Ames test; assay type: toxicity; conditions: salmonella enterica subsp. enterica serovar typhimurium
[9] = MRT in mouse at 3 mg/kg, iv; assay type: ADME, organism-based; conditions: in vivo
[10] = Oral bioavailability in mouse at 3 mg/kg; assay type: ADME, organism-based; conditions: in vivo
[11] = AUC in mouse at 6 mg/kg, po; assay type: ADME, organism-based; conditions: in vivo
[12] = Tmax in mouse at 6 mg/kg, po; assay type: ADME, organism-based; conditions: in vivo
[13] = MRT in cynomolgus monkey at 2 mg/kg, iv; assay type: ADME, organism-based, Macaca fascicularis; conditions: in vivo
[14] = target: Cytochrome P450 2C9 (Homo sapiens, UniProt P11712); experiment: Inhibition of CYP2C9 (unknown origin); assay type: ADME
Cytochrome P450 2C9, sequence (P11712 whole entry): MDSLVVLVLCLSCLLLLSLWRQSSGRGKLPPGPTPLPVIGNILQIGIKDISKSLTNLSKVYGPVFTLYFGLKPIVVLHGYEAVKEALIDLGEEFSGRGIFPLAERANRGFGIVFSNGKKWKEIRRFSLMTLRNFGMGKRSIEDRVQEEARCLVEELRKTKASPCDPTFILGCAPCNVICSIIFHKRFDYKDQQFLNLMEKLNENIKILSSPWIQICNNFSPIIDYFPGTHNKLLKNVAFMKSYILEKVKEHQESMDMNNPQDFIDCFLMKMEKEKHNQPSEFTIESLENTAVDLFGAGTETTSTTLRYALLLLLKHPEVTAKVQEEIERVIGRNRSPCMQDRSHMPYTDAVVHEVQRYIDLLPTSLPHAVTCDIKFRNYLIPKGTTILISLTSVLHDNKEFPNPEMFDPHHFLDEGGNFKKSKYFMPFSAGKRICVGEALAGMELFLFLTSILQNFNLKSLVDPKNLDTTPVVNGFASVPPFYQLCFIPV

[15] = Oral bioavailability in cynomolgus monkey at 4 mg/kg; assay type: ADME, organism-based, Macaca fascicularis; conditions: in vivo
[16] = target: Proto-oncogene tyrosine-protein kinase Src (Homo sapiens, UniProt P12931); experiment: Inhibition of SRC (unknown origin)
Proto-oncogene tyrosine-protein kinase Src, sequence (P12931 2-536 limits assumed): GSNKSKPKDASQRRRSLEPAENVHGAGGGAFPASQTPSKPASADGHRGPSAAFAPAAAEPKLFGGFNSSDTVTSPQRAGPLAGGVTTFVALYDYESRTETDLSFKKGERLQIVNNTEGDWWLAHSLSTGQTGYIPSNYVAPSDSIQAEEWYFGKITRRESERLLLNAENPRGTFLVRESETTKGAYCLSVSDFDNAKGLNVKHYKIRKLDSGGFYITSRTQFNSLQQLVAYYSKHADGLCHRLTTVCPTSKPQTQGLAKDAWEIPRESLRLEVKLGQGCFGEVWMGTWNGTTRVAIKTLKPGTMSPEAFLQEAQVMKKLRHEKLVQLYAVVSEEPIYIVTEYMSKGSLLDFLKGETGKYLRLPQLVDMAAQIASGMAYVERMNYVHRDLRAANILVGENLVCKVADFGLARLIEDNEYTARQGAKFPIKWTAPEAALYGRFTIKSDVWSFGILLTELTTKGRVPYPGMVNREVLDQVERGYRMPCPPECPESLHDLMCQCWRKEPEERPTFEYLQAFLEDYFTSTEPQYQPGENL

[17] = Volume of distribution at steady state in mouse at 3 mg/kg, iv; assay type: ADME, organism-based; conditions: in vivo, read-out: Vdss
[18] = Protein binding in rat plasma; assay type: ADME, cell-free; conditions: read-out: PPB (converted)
[19] = Protein binding in mouse plasma; assay type: ADME, cell-free; conditions: read-out: PPB (converted)
[20] = Protein binding in dog plasma; assay type: ADME, cell-free, Canis lupus familiaris; conditions: read-out: PPB (converted)
[21] = Cmax in mouse at 10 mg/kg, iv or po; assay type: ADME, organism-based; conditions: in vivo
[22] = test system: Mus musculus; experiment: Antiathritis activity in anticollagen antibody-induced arthritis BALB/c mouse model assessed as reduction in LPS-induced paw swelling at 5 mg/kg, po qd followed by LPS addition on day 3 measured after 11 days relative to control; assay type: functional; set-up: scale not given: the % may be the effect or the level left
[23] = target: T2, Tyrosine-protein kinase BTK (Homo sapiens, UniProt Q06187); experiment: Inhibition of BTK in human whole blood assessed as suppression of BCR/anti-IgM/IgG-stimulated CD69 surface expression after 18 hrs with agitation by FITC-staining based FACS analysis; assay type: tissue-based
T2 sequence (Q06187 whole entry): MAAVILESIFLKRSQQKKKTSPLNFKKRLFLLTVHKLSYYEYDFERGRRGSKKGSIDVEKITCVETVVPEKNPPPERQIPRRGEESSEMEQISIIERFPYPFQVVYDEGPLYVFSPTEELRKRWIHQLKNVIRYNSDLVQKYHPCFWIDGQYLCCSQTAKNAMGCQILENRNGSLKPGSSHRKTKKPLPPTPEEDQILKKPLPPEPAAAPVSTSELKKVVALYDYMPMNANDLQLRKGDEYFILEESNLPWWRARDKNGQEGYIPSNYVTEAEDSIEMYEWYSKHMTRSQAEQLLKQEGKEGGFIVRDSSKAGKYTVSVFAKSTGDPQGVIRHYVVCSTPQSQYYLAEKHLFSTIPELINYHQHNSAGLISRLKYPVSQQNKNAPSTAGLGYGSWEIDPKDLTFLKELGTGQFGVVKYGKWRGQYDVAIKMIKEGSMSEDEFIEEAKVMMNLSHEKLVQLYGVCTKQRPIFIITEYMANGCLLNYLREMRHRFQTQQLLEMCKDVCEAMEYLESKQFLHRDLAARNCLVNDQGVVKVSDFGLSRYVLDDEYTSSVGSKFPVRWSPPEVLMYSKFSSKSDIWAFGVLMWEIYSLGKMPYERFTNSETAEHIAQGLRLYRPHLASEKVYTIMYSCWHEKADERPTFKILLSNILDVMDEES

[24] = Clearance in rat at 2 mg/kg, iv; assay type: ADME, organism-based; conditions: in vivo
[25] = target: T3, Cytochrome P450 1A2 (Homo sapiens, UniProt P05177); experiment: Inhibition of CYP1A2 (unknown origin); assay type: ADME
T3 sequence (P05177 whole entry): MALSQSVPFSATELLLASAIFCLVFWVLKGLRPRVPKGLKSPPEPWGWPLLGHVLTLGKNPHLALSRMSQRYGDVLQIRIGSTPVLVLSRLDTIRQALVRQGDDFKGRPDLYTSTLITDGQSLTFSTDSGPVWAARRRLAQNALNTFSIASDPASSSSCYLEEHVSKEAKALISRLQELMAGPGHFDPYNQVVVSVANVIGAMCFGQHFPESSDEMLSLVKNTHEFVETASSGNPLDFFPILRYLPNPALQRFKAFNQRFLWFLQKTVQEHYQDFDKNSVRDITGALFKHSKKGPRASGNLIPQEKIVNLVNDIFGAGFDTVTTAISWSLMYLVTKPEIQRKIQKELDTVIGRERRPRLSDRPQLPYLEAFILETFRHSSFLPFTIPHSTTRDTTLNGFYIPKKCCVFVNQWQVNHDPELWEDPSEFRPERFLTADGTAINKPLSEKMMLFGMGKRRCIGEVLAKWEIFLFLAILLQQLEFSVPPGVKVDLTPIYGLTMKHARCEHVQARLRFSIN

[26] = Aqueous solubility of the compound; assay type: physicochemical; conditions: aqueous medium
[27] = Cmax in mouse at 6 mg/kg, po; assay type: ADME, organism-based; set-up: dose 6 mg/kg, route oral; conditions: in vivo
[28] = Cmax in dog at 2 mg/kg, po; assay type: ADME, organism-based, Canis lupus familiaris; set-up: dose 2 mg/kg, route oral; conditions: in vivo
[29] = target: T2, Tyrosine-protein kinase BTK; experiment: Inhibition of BTK in human whole blood basophils assessed as suppression of FceRI/anti-IgE-stimulated CD63 surface expression; assay type: tissue-based
[30] = Solubility of the compound in fasted state stimulated intestinal fluid; assay type: ADME; conditions: fasted state simulated intestinal fluid (FaSSIF)
[31] = Bioavailability in mouse at 10 mg/kg; assay type: ADME, organism-based; conditions: in vivo
[32] = target: T2, Tyrosine-protein kinase BTK; experiment: Inhibition of BTK in human peripheral B cells assessed as suppression of CD40/CD40L-stimulated CD69 surface expression; assay type: cell-based
[33] = Tmax in dog at 2 mg/kg, po; assay type: ADME, organism-based, Canis lupus familiaris; conditions: in vivo
[34] = Cmax in cynomolgus monkey at 4 mg/kg, po; assay type: ADME, organism-based, Macaca fascicularis; set-up: dose 4 mg/kg, route oral; conditions: in vivo
[35] = Tmax in rat at 5 mg/kg, po; assay type: ADME, organism-based; conditions: in vivo
[36] = Oral bioavailability in dog at 2 mg/kg; assay type: ADME, organism-based, Canis lupus familiaris; conditions: in vivo
[37] = target: T2, Tyrosine-protein kinase BTK; experiment: Inhibition of BTK in human PBM cells assessed as suppression of FCRgammaR/immune complex-stimulated TNFalpha production; assay type: cell-based

MRT [1]: 5.1 h
IC50 [2]: 8.5 µM
fraction unbound [3]: 0.012
IC50 [4]: 410 nM
IC50 [5]: 140 nM
IC50 [6]: > 40 µM
clearance [7]: 3.2 mL/min/kg
MRT [9]: 4.8 h
bioavailability [10]: 93%
AUC [11]: 39 µM·h
Tmax [12]: 1 h
MRT [13]: 4.7 h
IC50 [14]: 17.1 µM
bioavailability [15]: 33%
IC50 [16]: 1100 nM
Vd [17]: 1.2 L/kg
fraction unbound [18]: 0.017
fraction unbound [19]: 0.015
fraction unbound [20]: 0.009
Cmax [21]: 4.9 µM
IC50 [23]: 90 nM
clearance [24]: 4.2 mL/min/kg
IC50 [25]: > 40 µM
solubility [26]: < 4 µg/mL
Cmax [27]: 4.9 µM
Cmax [28]: 1200 nM
IC50 [29]: 89 nM
solubility [30]: 18 µg/mL (≈ 31.4 µM)
bioavailability [31]: < 4%
IC50 [32]: > 10 µM
Tmax [33]: 3 h
Cmax [34]: 850 nM
Tmax [35]: 3 h
bioavailability [36]: 100%
IC50 [37]: 3 nM
Structure (SMILES): Cc1c(-c2c(F)cc(C(N)=O)c3[nH]c4c(c23)CC[C@H](C(C)(C)O)C4)cccc1-n1c(=O)c2cccc(F)c2n(C)c1=O (atropisomer R) [BMS-986142]
Activity [8]: Non-Toxic
Activity [22]: 72%
